ChEMBL document CHEMBL1145938, “Synthesis and structure-activity relationship of aminobenzophenones. A novel class of p38 MAP kinase inhibitors with high antiinflammatory activity” (J Med Chem, 2003)

The molecules below were run against Mitogen-activated protein kinase 8 (Homo sapiens) (UniProt P45983) (assay: Inhibition of c-Jun N-terminal kinase 1 at 10 uM).
In short: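 JNK1 activity from UV-stimulated MCF-7 cells, measured with a JNK1 kinase kit in presence of compound.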

Mitogen-activated protein kinase 8 (Homo sapiens), sequence (P45983 whole entry): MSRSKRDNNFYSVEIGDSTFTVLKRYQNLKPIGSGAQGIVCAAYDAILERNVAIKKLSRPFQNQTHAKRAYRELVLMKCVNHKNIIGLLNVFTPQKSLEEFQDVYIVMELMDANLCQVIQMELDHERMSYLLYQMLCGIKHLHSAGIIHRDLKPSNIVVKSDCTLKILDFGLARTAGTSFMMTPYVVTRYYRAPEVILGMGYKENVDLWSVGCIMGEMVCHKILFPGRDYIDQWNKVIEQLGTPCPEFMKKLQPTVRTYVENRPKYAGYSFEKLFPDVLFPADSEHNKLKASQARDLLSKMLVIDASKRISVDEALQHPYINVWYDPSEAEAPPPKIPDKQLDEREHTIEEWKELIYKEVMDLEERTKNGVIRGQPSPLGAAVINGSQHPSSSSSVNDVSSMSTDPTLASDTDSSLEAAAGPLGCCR

Compound | inhibition [%]
Fc1ccc(-c2ncn(C3CCNCC3)c2-c2ccncc2)cc1 [VK-19911] | 9
Cc1cc(F)ccc1Nc1ccc(C(=O)c2ccccc2C)c(Cl)c1 | 0

Each molecule was assayed against Mitogen-activated protein kinase 11 (Homo sapiens) (UniProt Q15759) (assay: Inhibition of Mitogen-activated protein kinase p38 beta at 1 uM).
In short: (§1)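 FLAG-tagged p38 isoform cDNA (β2, γ or δ) transfected into COS-1 cells; kinase activity of the expressed isoform measured with compound at 1 μM.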

Mitogen-activated protein kinase 11 (Homo sapiens), sequence (Q15759 whole entry, canonical isoform): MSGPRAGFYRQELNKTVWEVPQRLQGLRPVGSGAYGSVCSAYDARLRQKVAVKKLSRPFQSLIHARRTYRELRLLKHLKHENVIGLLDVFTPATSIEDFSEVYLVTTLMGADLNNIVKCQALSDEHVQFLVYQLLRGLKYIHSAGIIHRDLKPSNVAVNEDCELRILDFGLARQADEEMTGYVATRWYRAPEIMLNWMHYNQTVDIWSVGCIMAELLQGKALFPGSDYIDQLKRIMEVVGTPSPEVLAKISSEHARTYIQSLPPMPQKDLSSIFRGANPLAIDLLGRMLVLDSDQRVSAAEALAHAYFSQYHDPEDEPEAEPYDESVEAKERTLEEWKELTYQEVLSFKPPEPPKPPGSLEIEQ

Compound | inhibition [%]
Fc1ccc(-c2ncn(C3CCNCC3)c2-c2ccncc2)cc1 [VK-19911] | 59
Cc1cc(F)ccc1Nc1ccc(C(=O)c2ccccc2C)c(Cl)c1 | 92

What follows are molecules tested against T1, MAP kinase p38 (Homo sapiens, UniProt O15264+Q15759+Q16539+P53778) (assay: In vitro inhibition of cytokine IL-10 release by human […]).
Assay type: functional
In short: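 Buffy-coat PBMC at 5×10^5 cells/mL in RPMI1640 with 10% FCS, glutamine, antibiotics; 30 min compound preincubation, then phytohemagglutinin stimulation and 48 h incubation.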

Compound | IC50 [nM]
Cc1cc(F)ccc1Nc1ccc(C(=O)c2ccccc2C)c(Cl)c1 | 51

The molecules below were run against T2, Myeloperoxidase (Mus musculus) (UniProt P11247) (assay: Inhibition of myeloperoxidase (MPO) activity induced by TPA in murine chronic irritative contact dermatitis model at 0.5 mg/ear (in vivo)).
T2 sequence (whole entry): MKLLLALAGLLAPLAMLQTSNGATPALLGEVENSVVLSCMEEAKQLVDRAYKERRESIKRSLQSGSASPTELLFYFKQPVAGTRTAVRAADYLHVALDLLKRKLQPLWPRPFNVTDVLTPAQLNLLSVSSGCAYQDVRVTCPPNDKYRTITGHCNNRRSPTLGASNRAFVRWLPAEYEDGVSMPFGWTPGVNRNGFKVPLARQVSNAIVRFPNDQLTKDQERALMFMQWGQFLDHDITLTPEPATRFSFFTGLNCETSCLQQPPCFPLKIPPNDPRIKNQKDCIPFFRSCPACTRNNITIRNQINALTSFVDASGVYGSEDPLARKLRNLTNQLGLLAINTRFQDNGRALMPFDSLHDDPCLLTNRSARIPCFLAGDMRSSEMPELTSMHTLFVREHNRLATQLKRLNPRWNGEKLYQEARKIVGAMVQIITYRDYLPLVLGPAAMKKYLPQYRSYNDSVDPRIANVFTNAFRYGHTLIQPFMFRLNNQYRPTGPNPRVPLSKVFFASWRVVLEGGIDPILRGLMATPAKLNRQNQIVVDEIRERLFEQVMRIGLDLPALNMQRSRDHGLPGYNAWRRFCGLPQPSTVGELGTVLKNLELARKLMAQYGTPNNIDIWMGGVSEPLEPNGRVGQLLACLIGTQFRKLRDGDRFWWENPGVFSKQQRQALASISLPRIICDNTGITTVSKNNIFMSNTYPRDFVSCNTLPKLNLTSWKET
Assay type: organism-based

Compound | inhibition [%]
Cc1cc(F)ccc1Nc1ccc(C(=O)c2ccccc2C)c(Cl)c1 | 60

Organism: Homo sapiens
Test: In vitro inhibition of cytokine IL-2 release by human […]
Assay type: functional
In short: (§2)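 Human PBMC were isolated from buffy coats and diluted 1:1 in saline. Cells were held at 5×10^5 cells/mL in RPMI1640 with 2 mM glutamine and penicillin/streptomycin, then preincubated 30 min with compound. IL-12: 2% FCS, IFN-γ 95 ng/mL for 18 h, then LPS for 24 h. IL-2 and IFN-γ: 10% FCS, phytohemagglutinin for 48 h. Supernatant cytokine measured by sandwich ELISA.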

Compound | IC50 [nM]
Fc1ccc(-c2ncn(C3CCNCC3)c2-c2ccncc2)cc1 [VK-19911] | > 1000
Cc1cc(F)ccc1Nc1ccc(C(=O)c2ccccc2C)c(Cl)c1 | > 1000

The molecules below were run on Mus musculus (assay: Inhibition of ear swelling induced by 12-O-tetradecanoylphorbol-13-acetate (TPA) in murine chronic irritative contact dermatitis model at 0.5 mg/ear (in vivo)).
Assay type: functional
In short: (§3)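 Murine TPA-induced chronic irritative ear dermatitis, with compound given topically per ear. Ear swelling and ear weight were determined 5 h after the last application. Values are mean % inhibition ± SEM of three to five experiments.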

Compound | Inhibition [%]
Cc1cc(F)ccc1Nc1ccc(C(=O)c2ccccc2C)c(Cl)c1 | 26

Organism: Homo sapiens
Test: In vitro inhibition of cytokine IL-12 release by human […]
Assay type: functional
In short: as §2

Compound | IC50 [nM]
Fc1ccc(-c2ncn(C3CCNCC3)c2-c2ccncc2)cc1 [VK-19911] | > 1000
Cc1cc(F)ccc1Nc1ccc(C(=O)c2ccccc2C)c(Cl)c1 | > 1000

These molecules were tested against T1, MAP kinase p38 (assay: In vitro inhibition of cytokine IL-8 release by human peripheral blood mononuclear cells).

Compound | IC50 [nM]
Cc1cc(F)ccc1Nc1ccc(C(=O)c2ccccc2C)c(Cl)c1 | 79

These molecules were tested against Mitogen-activated protein kinase; ERK1/ERK2 (Homo sapiens) (UniProt P27361+P28482) (assay: Inhibition of Mitogen-activated protein kinase 3/Mitogen-activated protein kinase 1 (ERK) at 10 uM).
Assay type: protein assay
In short: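 MCF-7 cells stimulated with EGF; ERK1/2 activity measured with a modified cell-signalling ERK1/2 kinase kit in presence of compound.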

Mitogen-activated protein kinase; ERK1/ERK2 (Homo sapiens), sequence (P27361 whole entry, looked up): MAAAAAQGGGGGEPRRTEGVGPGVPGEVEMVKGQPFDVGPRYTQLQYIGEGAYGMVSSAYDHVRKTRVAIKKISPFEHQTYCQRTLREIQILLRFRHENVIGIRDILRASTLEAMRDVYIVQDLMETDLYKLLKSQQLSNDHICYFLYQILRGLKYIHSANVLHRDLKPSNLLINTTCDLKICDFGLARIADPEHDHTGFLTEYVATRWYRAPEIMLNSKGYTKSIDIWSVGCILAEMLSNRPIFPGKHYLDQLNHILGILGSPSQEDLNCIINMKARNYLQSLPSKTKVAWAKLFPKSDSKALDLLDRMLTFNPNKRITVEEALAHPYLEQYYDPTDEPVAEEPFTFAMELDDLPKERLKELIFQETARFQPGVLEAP
Mitogen-activated protein kinase; ERK1/ERK2 (Homo sapiens), sequence (P28482 whole entry, looked up): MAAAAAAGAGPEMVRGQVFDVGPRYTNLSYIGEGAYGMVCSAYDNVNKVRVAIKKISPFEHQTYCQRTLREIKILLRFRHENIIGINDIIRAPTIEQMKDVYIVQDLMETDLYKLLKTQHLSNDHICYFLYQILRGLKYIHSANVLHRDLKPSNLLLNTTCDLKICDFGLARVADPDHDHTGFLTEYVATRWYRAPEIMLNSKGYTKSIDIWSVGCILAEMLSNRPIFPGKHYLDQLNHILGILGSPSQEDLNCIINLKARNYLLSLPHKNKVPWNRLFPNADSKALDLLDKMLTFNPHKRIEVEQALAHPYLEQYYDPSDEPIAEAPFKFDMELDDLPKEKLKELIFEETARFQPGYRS

Compound | inhibition [%]
Fc1ccc(-c2ncn(C3CCNCC3)c2-c2ccncc2)cc1 [VK-19911] | 0
Cc1cc(F)ccc1Nc1ccc(C(=O)c2ccccc2C)c(Cl)c1 | 0

What follows are molecules tested against T1, MAP kinase p38 (assay: In vitro inhibition of TNF-alpha release from LPS stimulated human peripheral blood mononuclear cells.).
Assay type: functional
In short: (§4)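 Human PBMC from buffy coats (Lymphoprep), 5×10^5 cells/mL in RPMI1640 with 2% FCS, glutamine, penicillin/streptomycin; 30 min preincubation with compound, then LPS stimulation, 18 h at 37 °C, 5% CO2.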

Compound | IC50 [nM]
Cc1cc(C(=O)c2ccccc2C)ccc1Nc1ccccc1N | 127
COc1ccccc1C(=O)c1ccc(Nc2ccccc2N)cc1Cl | 20
CC(=O)Nc1ccccc1Nc1ccc(C(=O)c2ccccc2C)c(Cl)c1 | 10
CCOC(=O)Nc1ccccc1Nc1ccc(C(=O)c2ccccc2C)c(Cl)c1 | 6
Nc1ccccc1Nc1ccc(C(=O)c2ccccc2)cc1 | 159
Cc1ccccc1C(=O)c1ccc(N(C)c2ccccc2N)cc1Cl | 44
Cc1cc(F)ccc1Nc1ccc(C(=O)c2ccccc2C)c(Cl)c1 | 4
Cc1ccccc1C(=O)c1ccc(Nc2ccccc2[N+](=O)[O-])cc1Cl | 382
Cc1ccccc1C(=O)c1ccc(Nc2ccccc2)cc1Cl | 24

What follows are molecules tested on Mus musculus (assay: Inhibition of ear weight induced by 12-O-tetradecanoylphorbol-13-acetate (TPA) in murine chronic irritative contact dermatitis model at 0.5 mg/ear (in vivo)).
Assay type: functional
In short: as §3

Compound | Inhibition [%]
Cc1cc(F)ccc1Nc1ccc(C(=O)c2ccccc2C)c(Cl)c1 | 26

Each molecule was assayed against T3, Mitogen-activated protein kinase 13 (Homo sapiens) (UniProt O15264) (assay: Inhibition of Mitogen-activated protein kinase p38 delta at 1 uM).
T3 sequence (whole entry): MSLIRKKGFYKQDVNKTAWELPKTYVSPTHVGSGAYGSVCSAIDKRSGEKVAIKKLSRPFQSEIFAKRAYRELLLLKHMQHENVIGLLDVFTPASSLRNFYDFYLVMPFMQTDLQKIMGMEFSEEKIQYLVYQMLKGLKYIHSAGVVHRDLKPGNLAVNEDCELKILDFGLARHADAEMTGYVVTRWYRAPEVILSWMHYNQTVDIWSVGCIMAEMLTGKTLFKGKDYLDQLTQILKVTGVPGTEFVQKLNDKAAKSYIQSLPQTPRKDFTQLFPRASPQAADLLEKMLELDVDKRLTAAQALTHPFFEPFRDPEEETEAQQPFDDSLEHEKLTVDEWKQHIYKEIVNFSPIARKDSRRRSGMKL
In short: as §1

Compound | inhibition [%]
Fc1ccc(-c2ncn(C3CCNCC3)c2-c2ccncc2)cc1 [VK-19911] | 8
Cc1cc(F)ccc1Nc1ccc(C(=O)c2ccccc2C)c(Cl)c1 | 4

What follows are molecules tested against T4, Mitogen-activated protein kinase 14 (Homo sapiens, UniProt Q16539) (assay: In vitro inhibitory activity determined against human mitogen-activated protein kinase p38 alpha).
T4 sequence (Q16539 whole entry): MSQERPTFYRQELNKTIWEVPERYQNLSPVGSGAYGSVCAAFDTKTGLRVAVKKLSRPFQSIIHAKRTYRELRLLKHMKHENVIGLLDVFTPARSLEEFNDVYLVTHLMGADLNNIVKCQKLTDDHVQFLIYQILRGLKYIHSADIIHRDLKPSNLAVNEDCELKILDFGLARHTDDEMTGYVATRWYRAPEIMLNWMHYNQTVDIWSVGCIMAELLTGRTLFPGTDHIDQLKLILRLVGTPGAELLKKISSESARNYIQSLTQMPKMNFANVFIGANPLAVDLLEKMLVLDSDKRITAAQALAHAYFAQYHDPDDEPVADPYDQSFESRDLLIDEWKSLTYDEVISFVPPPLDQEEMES

Compound | IC50 [nM]
Cc1cc(C(=O)c2ccccc2C)ccc1Nc1ccccc1N | 143
COc1ccccc1C(=O)c1ccc(Nc2ccccc2N)cc1Cl | 5
CC(=O)Nc1ccccc1Nc1ccc(C(=O)c2ccccc2C)c(Cl)c1 | 63
CCOC(=O)Nc1ccccc1Nc1ccc(C(=O)c2ccccc2C)c(Cl)c1 | 42
Nc1ccccc1Nc1ccc(C(=O)c2ccccc2)cc1 | 145
Cc1ccccc1C(=O)c1ccc(N(C)c2ccccc2N)cc1Cl | 101
Cc1cc(F)ccc1Nc1ccc(C(=O)c2ccccc2C)c(Cl)c1 | 4
Cc1ccccc1C(=O)c1ccc(Nc2ccccc2[N+](=O)[O-])cc1Cl | 437
Cc1ccccc1C(=O)c1ccc(Nc2ccccc2)cc1Cl | 7

Each molecule was assayed against T4, Mitogen-activated protein kinase 14 (assay: Inhibition of Mitogen-activated protein kinase p38 alpha at 1 uM).
In short: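 FLAG-tagged p38α cDNA was transfected into COS-1 cells. Kinase activity of the expressed isoform was measured with compound at 1 μM.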

Compound | inhibition [%]
Fc1ccc(-c2ncn(C3CCNCC3)c2-c2ccncc2)cc1 [VK-19911] | 73
Cc1cc(F)ccc1Nc1ccc(C(=O)c2ccccc2C)c(Cl)c1 | 88

Organism: Homo sapiens
Test: In vitro inhibition of gamma-interferon release by human […]
Assay type: functional
In short: as §2

Compound | IC50 [nM]
Fc1ccc(-c2ncn(C3CCNCC3)c2-c2ccncc2)cc1 [VK-19911] | > 1000
Cc1cc(F)ccc1Nc1ccc(C(=O)c2ccccc2C)c(Cl)c1 | > 1000

Each molecule was assayed against T1, MAP kinase p38 (assay: In vitro inhibition of IL1-beta release from LPS stimulated human peripheral blood mononuclear cells.).
Assay type: functional
In short: as §4

Compound | IC50 [nM]
Cc1cc(C(=O)c2ccccc2C)ccc1Nc1ccccc1N | 343
COc1ccccc1C(=O)c1ccc(Nc2ccccc2N)cc1Cl | 28
CC(=O)Nc1ccccc1Nc1ccc(C(=O)c2ccccc2C)c(Cl)c1 | 21
CCOC(=O)Nc1ccccc1Nc1ccc(C(=O)c2ccccc2C)c(Cl)c1 | 16
Nc1ccccc1Nc1ccc(C(=O)c2ccccc2)cc1 | 226
Cc1ccccc1C(=O)c1ccc(N(C)c2ccccc2N)cc1Cl | 70
Cc1cc(F)ccc1Nc1ccc(C(=O)c2ccccc2C)c(Cl)c1 | 17
Cc1ccccc1C(=O)c1ccc(Nc2ccccc2[N+](=O)[O-])cc1Cl | 427
Cc1ccccc1C(=O)c1ccc(Nc2ccccc2)cc1Cl | 119

Organism: Mus musculus
Test: Inhibition of ear swelling induced by oxazolone induced murine allergic contact dermatitis model at 0.5 mg/ear at 72 hr
Assay type: functional
In short: (§5)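 Groups of six female inbred BALB/cABOM mice (18–21 g) were sensitized with oxazolone on the clipped abdomen 7 days before right-ear challenge. Compound in acetone (20 μL) or vehicle was applied once, 30 min after challenge. Ear swelling (right minus left ear thickness) was read at 24, 48 and 72 h. Values are mean % inhibition ± SEM of four or five experiments.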

Compound | Inhibition [%]
Cc1cc(F)ccc1Nc1ccc(C(=O)c2ccccc2C)c(Cl)c1 | 54

What follows are molecules tested on Mus musculus (assay: Inhibition of ear swelling induced by oxazolone in murine allergic contact dermatitis model at 0.5 mg/ear at 48 hr (in vivo)).

Compound | Inhibition [%]
Cc1cc(F)ccc1Nc1ccc(C(=O)c2ccccc2C)c(Cl)c1 | 46

These molecules were tested against T5, Mitogen-activated protein kinase 12 (Homo sapiens) (UniProt P53778) (assay: Inhibition of Mitogen-activated protein kinase p38 gamma at 1 uM).
T5 sequence (whole entry): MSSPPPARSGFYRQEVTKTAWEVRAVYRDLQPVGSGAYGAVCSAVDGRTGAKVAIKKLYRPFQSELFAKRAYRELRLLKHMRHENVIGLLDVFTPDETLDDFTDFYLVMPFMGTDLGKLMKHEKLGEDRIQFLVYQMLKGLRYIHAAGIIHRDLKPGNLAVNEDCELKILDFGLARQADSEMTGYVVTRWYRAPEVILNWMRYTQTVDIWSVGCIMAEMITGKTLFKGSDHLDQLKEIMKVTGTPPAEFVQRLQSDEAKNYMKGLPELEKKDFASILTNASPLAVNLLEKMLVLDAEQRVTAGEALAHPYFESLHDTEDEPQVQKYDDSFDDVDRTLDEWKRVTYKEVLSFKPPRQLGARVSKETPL
In short: as §1

Compound | inhibition [%]
Fc1ccc(-c2ncn(C3CCNCC3)c2-c2ccncc2)cc1 [VK-19911] | 0
Cc1cc(F)ccc1Nc1ccc(C(=O)c2ccccc2C)c(Cl)c1 | 5

Each molecule was assayed against T1, MAP kinase p38 (assay: In vitro inhibition of cytokine IL-6 release by human […]).
Assay type: functional
In short: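 PBMC isolated from buffy coats, 5×10^5 cells/mL in RPMI1640 plus 2% FCS, glutamine and antibiotics. Compound added 30 min before LPS; culture 6 h. Supernatant IL-6 or IL-8 quantified by ELISA kits.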

Compound | IC50 [nM]
Cc1cc(F)ccc1Nc1ccc(C(=O)c2ccccc2C)c(Cl)c1 | 35

These molecules were tested against T2, Myeloperoxidase (Mus musculus) (assay: Inhibition of myeloperoxidase (MPO) activity induced by oxazolone in murine allergic contact dermatitis model at 0.5 mg/ear at 72 hr).

Compound | inhibition [%]
Cc1cc(F)ccc1Nc1ccc(C(=O)c2ccccc2C)c(Cl)c1 | 57

Organism: Mus musculus
Test: Inhibition of ear swelling in oxazolone-induced murine allergic contact dermatitis at 0.5 mg/ear at 24 hr
Assay type: functional
In short: as §5

Compound | Inhibition [%]
Cc1cc(F)ccc1Nc1ccc(C(=O)c2ccccc2C)c(Cl)c1 | 40
